Test results from article PMC6370461 (ACS chemical biology, 2018).

Experiments:
[1] = target: T1, Human DJ-1 (Homo sapiens, UniProt Q99497); test: Binding affinity and thermodynamics by ITC
T1 sequence (Q99497 1-189): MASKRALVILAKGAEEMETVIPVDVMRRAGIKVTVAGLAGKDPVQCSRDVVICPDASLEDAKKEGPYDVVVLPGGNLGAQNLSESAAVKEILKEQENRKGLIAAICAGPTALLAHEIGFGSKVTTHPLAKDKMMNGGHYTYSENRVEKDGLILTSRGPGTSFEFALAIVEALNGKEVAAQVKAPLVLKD
Procedure, shortened: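 Recombinant human DJ-1 (E. coli-expressed) dialysed into PBS to remove DTT; compounds in the same PBS with 5% DMSO. Titrations at 25 °C with protein in the cell and compound in the syringe: DJ-1 20 μM against compound 200 μM (muteins: protein 100 μM, compound 1 mM). Isotherms fitted to a one-site binding model.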

[2] = target: T1, Human DJ-1; test: Thermal stability of DJ-1 by DSF; format: binding; settings: DJ-1 10 μM, compound 50 μM
Procedure, shortened: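 Tag-free DJ-1 (10 μM) with compound (50 μM) in PBS, 0.01% Tween 20 and 2.5% DMSO, with SYPRO Orange dye (excitation 470 nm, emission 570 nm). Samples were heated from 30 to 85 °C at 2 °C/min. TM was taken from the inflection point of the derivative unfolding curve and compared with unbound protein.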

[3] = target: T1, Human DJ-1; test: In vitro glyoxalase activity assay with phenylglyoxal as substrate; format: biochemical
Procedure, shortened: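 Recombinant DJ-1 0.5 μM with phenylglyoxal 2 μM in 100 mM potassium phosphate pH 7.0, 1% DMSO; compound 1.0 nM–30 μM. Initial velocities were taken from the loss of absorbance at 250 nm. Activity was expressed as the velocity ratio with versus without inhibitor, and sigmoidal fits gave the inhibition constant.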

[4] = target: T2, DJ-1 in HeLa cells (Homo sapiens, UniProt Q99497); test: Cellular thermal shift assay; format: cell-based; settings: thermal treatment at 63 °C
T2 sequence (Q99497 1-189): T1 sequence (Q99497 1-189)

[5] = test system: DJ-1 in HEK293 cells; test: Glyoxalase/deglycase activity in cells: CML-modified proteins by western blot; format: cell-based, human; settings: glyoxal 2 mM
Procedure, shortened: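 HEK293 cells (2×10^5 per 6 cm dish) were cultured 3 days in DMEM with 10% FBS, then starved 20 h in 1% FBS. Treatment was 3 h in DMEM with 1% FBS, 0.2% DMSO and compound, with or without glyoxal (2 mM). Lysates underwent SDS-PAGE, nitrocellulose transfer and immunoblotting for carboxymethyl lysine, DJ-1 and β-actin, detected with HRP secondaries.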

[6] = target: T2, DJ-1 in HeLa cells; test: CML-modified protein by western blot in HeLa cells; format: cell-based; settings: highest concentration employed
Procedure, shortened: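 HeLa cells (1.5×10^5 per well) were grown 24 h in DMEM with 10% FBS, starved 20 h in 0.5% FBS, then exposed 3 h to compound in 0.5% FBS with 0.2% DMSO. DJ-1 knockout HeLa cells were also used. RIPA lysates went to SDS-PAGE and nitrocellulose. The anti-CML blot was read by HRP chemiluminescence; DJ-1 and β-actin were detected by Cy5 fluorescence.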

O=C1Nc2ccccc2C1=O [compound 1, 1H-indole-2,3-dione]
Kd [1]: 3.2 ± 0.1 µM | enthalpic efficiency (EE) [1]: 1.1 kcal/mol | ΔH of binding ([1]; ITC, 25 °C): -11.6 ± 0.1 kcal/mol | −TΔS of binding ([1]; ITC, 25 °C): 4.1 kcal/mol | ΔTM, thermal stabilization with respect to the unbound protein [2]: 1.8 °C | IC50 [3]: 13 µM | stabilization of the soluble form of DJ-1 in cells [4]: concentration-dependent stabilization | intensity of bands of proteins modified with CML compared with DMSO control [5]: increased significantly | intensity of a protein modified with CML [6]: clearly increases
